≈ marks a conversion by molar mass, not a printed value.
Tests used:
Candida albicans [1] = assay: In vitro evaluation of minimum inhibitory concentration against Candida albicans 76; assay type: functional
Method in brief: (§1)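 Stocks are 800 μg/mL in 50% ethanol. Each plate gets 10 μL of inoculum at 10^5 cfu/mL. Incubation at 25 °C, 48 h for yeasts and 120 h for dermatophytes and molds. Organisms are ATCC strains or clinical isolates.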

Candida albicans [2] = assay: In vivo evaluation of minimum inhibitory concentration against Candida albicans 60; assay type: functional
Method in brief: (§2)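 Broth macrodilution MIC following NCCLS M27-P, in RPMI-1640 buffered with 0.165 M MOPS. Fluconazole was dissolved in water and other drugs in DMSO. C. parapsilosis ATCC 22019 served as the reference strain in every run. MIC was the lowest concentration giving turbidity at or below the 80% inhibition standard.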

Mus sp. [3] = assay: In vivo evaluation of % survival rate after peroral administration on 3rd day at dose 1 mg/kg; assay type: functional; settings: route oral, 1 mg/kg
Mus sp. [4] = assay: In vivo evaluation of % survival rate after peroral administration on 5th day at dose 1 mg/kg; assay type: functional; settings: route oral, 1 mg/kg
Mus sp. [5] = assay: In vivo evaluation of % survival rate after peroral administration on 7th day at dose 1 mg/kg; assay type: functional; settings: route oral, 1 mg/kg
Mus sp. [6] = assay: In vivo evaluation of % survival rate after peroral administration on 9th day at dose 1 mg/kg; assay type: functional; settings: route oral, 1 mg/kg
Rattus norvegicus [7] = assay: In vivo evaluation of antifungal activity against vaginal candidosis in rat at dose 0.25 mg/kg on 10th day; assay type: functional
Method in brief: (§3)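 Groups of 10 female Wistar rats given estradiol 25 mg/kg sc on day -5, infected intravaginally with C. albicans by sterile swab on day 0; infection confirmed on day 3 by swab culture (TSB, then Sabouraud agar). Oral dosing once daily on days 3, 4, 5; vehicle controls. Vaginal swabs cultured on days 10 and 15; read-out % cured (culture-negative).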

Rattus norvegicus [8] = assay: In vivo evaluation of antifungal activity against vaginal candidosis in rat at dose 0.5 mg/kg on 10th day; assay type: functional
Method in brief: (§4)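 Female Wistar rats, 10 per group, received estradiol 25 mg/kg sc on day -5. On day 0 they were infected intravaginally with C. albicans by sterile swab. Infection was confirmed on day 3 by culturing the swab in TSB and then on Sabouraud agar. Oral dosing was once daily on days 3, 4 and 5; controls got vehicle only. Vaginal swabs taken on days 10 and 15 were cultured and read the next day.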

Rattus norvegicus [9] = assay: In vivo evaluation of antifungal activity against vaginal candidosis in rat at dose 0.5 mg/kg on 15th day; assay type: functional; method in brief: as §4
Kluyveromyces marxianus = assay: In vitro evaluation of minimum inhibitory concentration against Candida pseudotropicalis 13; assay type: functional; method in brief: as §1
Rattus norvegicus [10] = assay: In vivo evaluation of antifungal activity against vaginal candidosis in rat at dose 0.25 mg/kg on 15th day; assay type: functional; method in brief: as §3
Aspergillus fumigatus [11] = assay: In vivo evaluation of minimum inhibitory concentration against Aspergillus fumigatus 33; assay type: functional; settings: in the assay text read “In vitro” for “In vivo”
Method in brief: (§5)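 Agar dilution MIC. Inocula were 10^5 cfu/mL; 10 µL was spotted onto Kimmig's agar with 0.5% glycerol containing twofold drug dilutions (80 to 0.025 µg/mL). Drug stocks were 800 µg/mL in 50% ethanol. Plates were incubated at 25 °C, 48 h for yeasts and 120 h for molds and dermatophytes.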

Aspergillus niger = assay: In vitro evaluation of minimum inhibitory concentration against Aspergillus niger 18; assay type: functional; settings: Aspergillus niger; read-out: MIC; method in brief: as §1
Candida albicans [12] = assay: In vivo evaluation of minimum inhibitory concentration against Candida albicans 406; assay type: functional; settings: Candida albicans; read-out: MIC; method in brief: as §2
[13] = test system: Meyerozyma guilliermondii; assay: In vitro evaluation of minimum inhibitory concentration against Candida guilliermondii 26; assay type: functional; settings: Meyerozyma guilliermondii; read-out: MIC; method in brief: as §1
Pichia kudriavzevii = assay: In vitro evaluation of minimum inhibitory concentration against Candida krusei 70; assay type: functional; settings: Pichia kudriavzevii; read-out: MIC; method in brief: as §1
Candida parapsilosis = assay: In vitro evaluation of minimum inhibitory concentration against Candida parapsilosis 61; assay type: functional; settings: Lodderomyces parapsilosis; read-out: MIC; method in brief: as §1
Candida tropicalis = assay: In vitro evaluation of minimum inhibitory concentration against Candida tropicalis 2.11; assay type: functional; settings: Candida tropicalis; read-out: MIC; method in brief: as §1
Mus sp. [14] = assay: In vivo evaluation of % survival rate after peroral administration on 3rd day at dose 2.5 mg/kg; assay type: functional; settings: Mus sp., po
Mus sp. [15] = assay: In vivo evaluation of % survival rate after peroral administration on 5th day at dose 2.5 mg/kg; assay type: functional; settings: Mus sp., po
Mus sp. [16] = assay: In vivo evaluation of % survival rate after peroral administration on 7th day at dose 2.5 mg/kg; assay type: functional; settings: Mus sp., po
Mus sp. [17] = assay: In vivo evaluation of % survival rate after peroral administration on 9th day at dose 2.5 mg/kg; assay type: functional; settings: Mus sp., po
Microsporum canis = assay: In vitro evaluation of minimum inhibitory concentration against Microsporum canis 47; assay type: functional; settings: Microsporum canis; read-out: MIC; method in brief: as §1
Nannizzia gypsea = assay: In vitro evaluation of minimum inhibitory concentration against Microsporum gypseum 22; assay type: functional; settings: Nannizzia gypsea; read-out: MIC; method in brief: as §1
Nakaseomyces glabratus = assay: In vitro evaluation of minimum inhibitory concentration against Torulopsis glabrata 78; assay type: functional; settings: Nakaseomyces glabratus; read-out: MIC; method in brief: as §1
Trichophyton benhamiae = assay: In vitro evaluation of minimum inhibitory concentration against Trichophyton mentagrophytes 23; assay type: functional, Arthroderma benhamiae; settings: Trichophyton benhamiae; read-out: MIC; method in brief: as §1
Trichophyton rubrum = assay: In vitro evaluation of minimum inhibitory concentration against Trichophyton rubrum 90; assay type: functional; settings: Trichophyton rubrum; read-out: MIC; method in brief: as §1
Rhodotorula mucilaginosa = assay: In vitro evaluation of minimum inhibitory concentration against Rhodotorula rubra 16; assay type: functional; settings: Rhodotorula mucilaginosa; read-out: MIC; method in brief: as §1
Aspergillus flavus = assay: In vitro evaluation of minimum inhibitory concentration against Aspergillus flavus 19; assay type: functional; settings: Aspergillus flavus; read-out: MIC; method in brief: as §1
Aspergillus fumigatus [18] = assay: In vitro evaluation of minimum inhibitory concentration against Aspergillus fumigatus 33; assay type: functional; settings: Aspergillus fumigatus; read-out: MIC; method in brief: as §1
Candida albicans [19] = assay: In vivo evaluation of minimum inhibitory concentration against Candida albicans 76; assay type: functional; method in brief: as §2
[20] = test system: Meyerozyma guilliermondii; assay: In vivo evaluation of minimum inhibitory concentration against Candida guilliermondii 26; assay type: functional; settings: in the assay text read “In vitro” for “In vivo”; method in brief: as §5
[21] = Candida albicans, read-out: MIC
[22] = Kluyveromyces marxianus, read-out: MIC

Row | SMILES | MIC (Aspergillus niger) [µg/mL] | MIC [13] [µg/mL] | MIC (Pichia kudriavzevii) [µg/mL] | MIC (Candida parapsilosis) [µg/mL] | survival at 2.5 mg/kg (Mus sp. [14]) [%] | survival at 2.5 mg/kg (Mus sp. [15]) [%] | survival at 2.5 mg/kg (Mus sp. [16]) [%] | survival at 2.5 mg/kg (Mus sp. [17]) [%] | MIC (Microsporum canis) [µg/mL] | MIC (Nannizzia gypsea) [µg/mL] | MIC (Nakaseomyces glabratus) [µg/mL] | MIC (Trichophyton benhamiae) [µg/mL] | MIC (Trichophyton rubrum) [µg/mL] | MIC (Rhodotorula mucilaginosa) [µg/mL] | MIC (Kluyveromyces marxianus; [22]) [µg/mL] | MIC (Aspergillus flavus) [µg/mL] | MIC (Aspergillus fumigatus [18]) [µg/mL] | MIC (Candida albicans [19]) [µg/mL] | also measured
1 | C[C@H]1N(C(=O)c2ccc(C(F)(F)F)cc2)CC(=O)O[C@@]1(Cn1cncn1)c1ccc(F)cc1F |  |  |  |  |  |  |  |  |  |  |  |  |  |  |  |  |  |  | MIC (Candida albicans [1]): 80 µg/mL (≈ 167 µM); MIC (Candida albicans [2]): 40 µg/mL (≈ 83.3 µM); Survival (Mus sp. [3]): 100%; Survival (Mus sp. [4]): 100%; Survival (Mus sp. [5]): 90%; Survival (Mus sp. [6]): 10%; Cure rate (Rattus norvegicus [7]): 10%; Cure rate (Rattus norvegicus [8]): 90%; Cure rate (Rattus norvegicus [9]): 90%; MIC (Kluyveromyces marxianus): 80 µg/mL (≈ 167 µM); Cure rate (Rattus norvegicus [10]): 0%
2 | C[C@H]1N(C(=O)c2ccc(C(F)(F)F)cc2)CC(=O)O[C@@]1(Cn1cncn1)c1ccc(C(F)(F)F)cc1 (racemic) | > 80 | > 80 | > 80 | > 80 | 20 | 20 | 10 | 10 | > 80 | > 80 | > 80 | > 80 | > 80 | > 80 | 80 (≈ 156 µM) | > 80 |  |  | MIC (Aspergillus fumigatus [11]): > 80 µg/mL; MIC (Candida albicans [1]; [21]): > 80 µg/mL; MIC (Candida albicans [12]): > 80 µg/mL; MIC (Candida albicans [2]; [21]): > 80 µg/mL; MIC (Candida tropicalis): > 80 µg/mL
3 | C[C@H]1N(C(=O)c2ccc(OCC(F)(F)F)cc2)CC(=O)O[C@@]1(Cn1cncn1)c1ccc(F)cc1F (racemic) | > 80 |  | > 80 | > 80 | 100 | 100 | 100 | 70 | > 80 | > 80 | > 80 | > 80 | > 80 | > 40 | 40 (≈ 78.4 µM) | > 80 | > 80 | 80 (≈ 157 µM) | MIC [20]: > 80 µg/mL
4 | C[C@H]1N(C(=O)c2ccc(OC(F)(F)F)cc2)CC(=O)O[C@@]1(Cn1cncn1)c1ccc(F)cc1F (racemic) | > 80 | > 80 | > 80 | > 80 | 100 | 100 | 100 | 90 | > 80 | > 80 | > 80 | > 80 | > 80 | > 40 | 40 (≈ 80.6 µM) | > 80 | > 80 | 80 (≈ 161 µM) | 
